Consider two compounds from ChEMBL document CHEMBL1143378, “Inactivation of GABA transaminase by 3-chloro-1-(4-hydroxyphenyl)propan-1-one” (Bioorg Med Chem Lett, 2009).

Structures are written as SMILES. Activity calls are given as the source filed them. The calls are words filed in the database; no cut-off is given here.

Assay type in all cases: tissue-based
Test [1] concerns the target 4-aminobutyrate aminotransferase, mitochondrial (Rattus norvegicus) (UniProt P50554). Briefly: Inhibition of GABA transaminase in rat brain at 45 uM after 40 mins in presence of alpha-ketoglutarate. The method, boiled down:
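Rat brain GABA-T was incubated with GABA, inhibitor (45 μM) and varying α-ketoglutarate concentrations together for 40 min before enzyme activity was measured.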

Test [2] has the same target. Briefly: Ratio of Kinact to KI for GABA transaminase in rat brain. The method, boiled down: (§1)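 GABA-T was isolated from rat brain. For time-dependent inactivation, log remaining activity was plotted against time at each inactivator concentration. Inverse slopes were then plotted against inverse inactivator concentration, and K_I and k_inact were taken from a Kitz–Wilson plot.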

Test [3] deals with T1, 4-aminobutyrate aminotransferase, mitochondrial (Rattus norvegicus, UniProt P50554). Briefly: Inhibition of GABA transaminase in rat brain by Kitz-Wilson plot. The method, boiled down:
as §1

For test [4], the target named is T1, 4-aminobutyrate aminotransferase, mitochondrial. Briefly: (§2) Activity of GABA transaminase in rat brain.
Test [5] addresses 4-aminobutyrate aminotransferase, mitochondrial (Rattus norvegicus) (UniProt P50554). The description is as §2.
Test [6] shares this target. The test can be described thus: Inhibition of GABA transaminase in rat brain at 30 uM for 40 mins in presence of 30 mM alpha-ketoglutarate. Put shortly:
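Rat brain GABA-T was preincubated with inhibitor (30 μM) for 40 min. Increasing concentrations of α-ketoglutarate, up to 30 mM, were then added and residual activity was measured. A no-inactivator control was run. Values are mean ± SEM, n = 6.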

For test [7] the target is unchanged. Briefly: Inhibition of GABA transaminase in rat brain at 60 uM after 30 mins by gel filtration. The method, boiled down:
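Rat brain GABA-T was incubated with 60 μM inhibitor at 25 °C for 30 min and an aliquot was assayed. The remaining mixture was passed through Sephadex G50 to remove small molecules and assayed again. An identical sample without inactivator served as control. Values are mean ± SEM, n = 6.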
On the technique in general: Size exclusion chromatography separates by hydrodynamic size, large species first.

Sequence of 4-aminobutyrate aminotransferase, mitochondrial (Rattus norvegicus) (P50554 28-500 limits assumed): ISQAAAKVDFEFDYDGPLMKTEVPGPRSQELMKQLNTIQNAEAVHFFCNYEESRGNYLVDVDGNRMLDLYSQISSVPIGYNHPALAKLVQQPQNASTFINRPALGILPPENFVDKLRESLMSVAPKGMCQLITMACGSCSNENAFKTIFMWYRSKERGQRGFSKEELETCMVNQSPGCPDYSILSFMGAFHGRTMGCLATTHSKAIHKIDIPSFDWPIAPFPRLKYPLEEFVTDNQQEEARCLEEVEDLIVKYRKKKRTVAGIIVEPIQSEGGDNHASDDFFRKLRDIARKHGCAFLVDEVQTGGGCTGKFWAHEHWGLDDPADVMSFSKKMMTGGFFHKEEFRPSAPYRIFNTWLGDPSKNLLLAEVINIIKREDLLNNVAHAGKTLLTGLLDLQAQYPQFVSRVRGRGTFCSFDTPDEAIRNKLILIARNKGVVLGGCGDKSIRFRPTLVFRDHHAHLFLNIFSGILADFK
T1 sequence (P50554 whole entry): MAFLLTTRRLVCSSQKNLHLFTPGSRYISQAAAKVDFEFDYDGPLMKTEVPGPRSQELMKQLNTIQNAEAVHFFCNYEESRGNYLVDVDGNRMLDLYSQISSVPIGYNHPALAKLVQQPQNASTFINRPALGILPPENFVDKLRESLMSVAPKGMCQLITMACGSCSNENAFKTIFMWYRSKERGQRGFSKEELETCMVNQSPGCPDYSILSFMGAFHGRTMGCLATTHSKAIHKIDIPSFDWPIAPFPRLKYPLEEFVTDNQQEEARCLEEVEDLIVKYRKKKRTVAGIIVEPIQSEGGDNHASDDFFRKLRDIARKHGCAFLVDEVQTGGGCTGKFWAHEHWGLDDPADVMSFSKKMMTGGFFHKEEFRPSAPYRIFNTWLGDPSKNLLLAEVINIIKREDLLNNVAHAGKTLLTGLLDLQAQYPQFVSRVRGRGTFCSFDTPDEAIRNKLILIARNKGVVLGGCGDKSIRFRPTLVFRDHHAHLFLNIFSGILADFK

A word on the IC50: it is the concentration that gives 50% inhibition. A low value points to higher potency. In general, Ki refers to a dissociation constant, usually derived from enzyme kinetics or from competition with a known ligand. High values mean a looser hold on the target, low ones a stronger hold on the target. For the compound `O=C(CCCl)c1ccc(O)cc1`, in test [1], the outcome was inactive. For the same compound, in test [2], the Ratio worked out at 1.88. Also, the IC50 in test [3] is 3.99 µM. In test [4], this compound displayed a Ki of 24.3 µM. This compound also gave a Kinact in test [5] of 0.0457 min⁻¹. For the same compound, the outcome in test [6] and in test [7] was Active.

With `O=Cc1ccc(O)cc1` [4-HYDROXYBENZALDEHYDE], inhibition in test [3] was half-maximal at 16.5 µM (IC50). This lies in the double-digit micromolar range.
